Results on 12 molecules are retold here after ChEMBL document CHEMBL4350954, “Identification of Thienopyrimidine Scaffold as an Inhibitor of the ABC Transport Protein ABCC1 (MRP1) and Related Transporters Using a Combined Virtual Screening Approach” (J Med Chem, 2019).

Each structure is given as a SMILES string. pIC50: −log10 of the molar value.

Holding throughout (format): cell-based
The target in series [1] is T1, Broad substrate specificity ATP-binding cassette transporter ABCG2 (Homo sapiens, UniProt Q9UNQ0).
T1 sequence (Q9UNQ0 whole entry): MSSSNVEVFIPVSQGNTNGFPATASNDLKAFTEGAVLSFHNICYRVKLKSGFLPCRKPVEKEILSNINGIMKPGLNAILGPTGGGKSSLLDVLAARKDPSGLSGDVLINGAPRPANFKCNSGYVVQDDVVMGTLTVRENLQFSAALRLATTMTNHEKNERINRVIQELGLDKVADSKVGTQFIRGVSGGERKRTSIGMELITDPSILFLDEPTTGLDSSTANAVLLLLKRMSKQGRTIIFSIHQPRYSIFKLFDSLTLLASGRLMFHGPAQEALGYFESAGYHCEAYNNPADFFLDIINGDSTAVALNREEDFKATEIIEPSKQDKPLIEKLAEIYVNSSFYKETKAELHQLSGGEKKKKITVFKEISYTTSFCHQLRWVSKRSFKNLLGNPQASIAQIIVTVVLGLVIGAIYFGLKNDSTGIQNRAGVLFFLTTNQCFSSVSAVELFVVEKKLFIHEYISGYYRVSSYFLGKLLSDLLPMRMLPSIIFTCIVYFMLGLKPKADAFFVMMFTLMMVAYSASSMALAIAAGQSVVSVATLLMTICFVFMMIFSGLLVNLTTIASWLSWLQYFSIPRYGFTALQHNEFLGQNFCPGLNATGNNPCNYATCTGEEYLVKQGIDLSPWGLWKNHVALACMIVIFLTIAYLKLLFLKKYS
The experiment in a line: Inhibition of ABCG2 (unknown origin) expressed in MDCK2 cells co-expressing BCRP (unknown origin) assessed as effect on pheophorbide A accumulation pre-incubated for 20 mins followed by pheophorbide A addition and measured after 120 mins by flow cytometric analysis. An outline of the steps: (§1)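 Pheophorbide A accumulation assay in ABCG2-transfected MDCK II BCRP cells. Ko143 at 10 µM set 100% and no compound set 0%. Screening was at 10 µM; compounds reaching >20% (+SEM) got IC50 curves constrained to the Ko143 maximum at 10 µM. Values are reported as mean ± SEM.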

The target of series [2] is T2, ABCG2 (BCRP) (Homo sapiens, UniProt Q9UNQ0).
T2 sequence (Q9UNQ0 whole entry): T1 sequence (Q9UNQ0 whole entry)
The series is described as follows: Inhibition of ABCG2 (unknown origin) expressed in MDCK2 cells co-expressing BCRP (unknown origin) assessed as effect on pheophorbide A accumulation at 10 uM pre-incubated for 20 mins followed by pheophorbide A addition and measured after 120 mins by flow cytometric analysis relative to Ko143. To be noted: probe pheophorbide A. In short, it runs like this:
as §1

The target of series [3] is T3, Multidrug resistance-associated protein 1 (Homo sapiens, UniProt P33527). The experiment in a line: Inhibition of MRP1 in human COR-L23/R cells assessed reduction in tritiated daunomycin efflux incubated for 2 hrs by radioactivity-based assay.
For series [4], the target named is T3, Multidrug resistance-associated protein 1. The series is described as follows: Inhibition of ABCC1 in human H69AR cells preincubated for 30 mins followed by calcein-AM addition measured at 60 secs time interval by fluorescence assay. In short, it runs like this: (§2)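 Calcein AM accumulation assay in H69AR small-cell lung cancer cells, which express only ABCC1. Inhibited efflux lets calcein AM build up intracellularly, where esterases cleave it to fluorescent calcein. The screen used 10 µM, scaled to a standard ABCC1 inhibitor at 10 µM as 100%. Hits reaching ≥20% inhibition (+SEM) went on to IC50 curves, constrained to that 100% maximum. Values are means of ≥3 independent experiments in duplicate ± SEM.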

Series [5] deals with ATP-dependent translocase ABCB1 (Homo sapiens, UniProt P08183). The series is described as follows: Inhibition of ABCB1 in human A2780/ADR cells preincubated for 30 mins followed by calcein AM addition and measured at 60 secs time interval by fluorescence assay.
Series [6] addresses ABCB1 (P-gp) (Homo sapiens, UniProt P08183). The experiment in a line: Inhibition of ABCB1 in human A2780/ADR cells at 10 uM preincubated for 30 mins followed by calcein AM addition and measured at 60 secs time interval by fluorescence assay relative to cyclosporine A. To be noted: probe calcein AM.
Series [7] concerns the target ABCC1 (MRP1) (Homo sapiens, UniProt P33527). The experiment in a line: Inhibition of ABCC1 in human H69AR cells at 10 uM preincubated for 30 mins followed by calcein-AM addition measured at 60 secs time interval by fluorescence assay relative to control. To be noted: probe calcein-AM. In short, it runs like this: as §2

T3 sequence (P33527 whole entry): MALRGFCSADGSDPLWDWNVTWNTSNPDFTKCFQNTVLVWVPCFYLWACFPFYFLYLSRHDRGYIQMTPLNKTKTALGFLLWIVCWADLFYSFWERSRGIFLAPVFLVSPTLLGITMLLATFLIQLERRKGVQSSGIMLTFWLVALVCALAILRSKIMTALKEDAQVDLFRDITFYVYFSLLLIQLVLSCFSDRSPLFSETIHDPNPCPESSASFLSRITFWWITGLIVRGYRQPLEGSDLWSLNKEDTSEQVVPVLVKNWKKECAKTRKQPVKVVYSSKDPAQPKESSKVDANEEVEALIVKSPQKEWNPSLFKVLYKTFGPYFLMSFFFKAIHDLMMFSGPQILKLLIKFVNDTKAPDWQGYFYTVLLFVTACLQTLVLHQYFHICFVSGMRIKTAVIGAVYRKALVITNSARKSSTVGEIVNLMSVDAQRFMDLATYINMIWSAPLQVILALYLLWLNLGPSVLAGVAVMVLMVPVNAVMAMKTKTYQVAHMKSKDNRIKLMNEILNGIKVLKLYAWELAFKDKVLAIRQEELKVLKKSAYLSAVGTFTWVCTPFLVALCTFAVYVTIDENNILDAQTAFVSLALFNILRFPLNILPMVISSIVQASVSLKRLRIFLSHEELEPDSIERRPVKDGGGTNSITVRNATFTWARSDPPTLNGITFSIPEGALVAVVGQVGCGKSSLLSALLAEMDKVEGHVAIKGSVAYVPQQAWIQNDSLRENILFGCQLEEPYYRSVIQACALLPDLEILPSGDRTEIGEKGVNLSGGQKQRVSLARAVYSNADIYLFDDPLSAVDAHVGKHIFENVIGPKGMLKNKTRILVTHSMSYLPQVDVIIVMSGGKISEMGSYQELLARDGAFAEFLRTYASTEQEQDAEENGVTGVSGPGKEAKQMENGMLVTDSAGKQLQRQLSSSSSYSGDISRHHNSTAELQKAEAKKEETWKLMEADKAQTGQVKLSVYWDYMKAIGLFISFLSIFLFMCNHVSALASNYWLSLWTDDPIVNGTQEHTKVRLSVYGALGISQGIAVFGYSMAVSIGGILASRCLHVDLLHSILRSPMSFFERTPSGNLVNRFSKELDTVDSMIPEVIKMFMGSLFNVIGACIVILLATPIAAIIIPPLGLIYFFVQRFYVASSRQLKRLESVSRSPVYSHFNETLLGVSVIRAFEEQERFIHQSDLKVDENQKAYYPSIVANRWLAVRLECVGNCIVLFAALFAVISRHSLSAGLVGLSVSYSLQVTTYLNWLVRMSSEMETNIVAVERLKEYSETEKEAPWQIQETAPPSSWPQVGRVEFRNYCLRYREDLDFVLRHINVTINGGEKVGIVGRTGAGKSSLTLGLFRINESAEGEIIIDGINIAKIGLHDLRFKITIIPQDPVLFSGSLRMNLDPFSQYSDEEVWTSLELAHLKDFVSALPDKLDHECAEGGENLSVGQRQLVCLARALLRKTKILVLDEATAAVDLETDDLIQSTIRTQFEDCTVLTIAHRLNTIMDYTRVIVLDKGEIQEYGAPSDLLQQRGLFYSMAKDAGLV
Sequence of ABCC1 (MRP1) (P33527 whole entry): as above
Sequence of ATP-dependent translocase ABCB1 (P08183 whole entry): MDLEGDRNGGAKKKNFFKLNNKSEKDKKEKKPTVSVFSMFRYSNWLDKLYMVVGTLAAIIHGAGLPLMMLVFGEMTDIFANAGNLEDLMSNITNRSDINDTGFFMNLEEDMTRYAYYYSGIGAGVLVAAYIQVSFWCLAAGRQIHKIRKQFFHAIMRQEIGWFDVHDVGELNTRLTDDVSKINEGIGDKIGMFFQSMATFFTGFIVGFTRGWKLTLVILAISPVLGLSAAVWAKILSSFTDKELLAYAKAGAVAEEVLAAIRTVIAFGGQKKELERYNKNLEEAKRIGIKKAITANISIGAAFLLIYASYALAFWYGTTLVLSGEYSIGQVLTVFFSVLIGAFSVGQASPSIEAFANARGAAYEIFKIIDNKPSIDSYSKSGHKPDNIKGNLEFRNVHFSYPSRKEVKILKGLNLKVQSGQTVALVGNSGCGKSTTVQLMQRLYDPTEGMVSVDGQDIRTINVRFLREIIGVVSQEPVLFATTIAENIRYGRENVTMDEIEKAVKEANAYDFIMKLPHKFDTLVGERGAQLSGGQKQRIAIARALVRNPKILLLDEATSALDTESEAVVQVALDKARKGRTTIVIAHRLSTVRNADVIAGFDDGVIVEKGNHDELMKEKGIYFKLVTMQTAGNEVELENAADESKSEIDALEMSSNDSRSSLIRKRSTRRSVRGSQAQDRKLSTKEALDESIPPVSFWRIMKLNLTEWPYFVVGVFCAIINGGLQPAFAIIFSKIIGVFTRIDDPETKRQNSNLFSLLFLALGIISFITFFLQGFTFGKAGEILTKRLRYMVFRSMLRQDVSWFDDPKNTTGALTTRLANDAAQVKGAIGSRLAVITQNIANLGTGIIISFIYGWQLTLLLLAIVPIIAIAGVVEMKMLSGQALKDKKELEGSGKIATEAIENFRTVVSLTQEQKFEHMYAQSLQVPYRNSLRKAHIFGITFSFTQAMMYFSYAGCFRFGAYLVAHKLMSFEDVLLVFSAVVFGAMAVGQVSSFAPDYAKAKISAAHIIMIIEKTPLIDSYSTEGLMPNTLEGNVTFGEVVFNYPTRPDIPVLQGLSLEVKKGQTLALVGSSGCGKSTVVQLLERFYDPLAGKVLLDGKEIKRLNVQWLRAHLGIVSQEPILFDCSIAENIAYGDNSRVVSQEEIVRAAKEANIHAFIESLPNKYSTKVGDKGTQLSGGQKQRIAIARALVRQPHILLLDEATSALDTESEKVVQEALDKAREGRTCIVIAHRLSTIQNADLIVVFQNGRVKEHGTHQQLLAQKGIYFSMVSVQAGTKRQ
Sequence of ABCB1 (P-gp) (P08183 whole entry): as above

In the case of `N#Cc1ccc(CN2CCN(C(=O)c3cn(Cc4ccccc4)nc3-c3cccnc3)CC2)cc1`, the negative-log IC50 (pIC50) in series [1] is 4.81. Moreover, the inhibition at 2 h, 10 µM in series [2] was no less than 20%.
As for `CCOC(=O)Cn1c2cccc(C(N)=O)c2c2ncnc(N3CCN(CCc4ccc(F)c(F)c4)CC3)c21`, in series [3], the negative-log IC50 (pIC50) is 6.91.
With `Cc1nc2cc(NC(=O)C3CCCN(c4cc(-n5cccn5)ncn4)C3)ccc2s1` (stereo not drawn), the negative-log IC50 (pIC50) in series [4] is 4.64; in series [5], 5.32; in series [1], 5.86. The inhibition at 1 min, 10 µM in series [6] and in series [7] was no less than 20% in each case. Moreover, the inhibition at 2 h, 10 µM in series [2] is no less than 20%.
As for `Cc1ccccc1-n1nnnc1SCC(=O)N1CCN(Cc2ccccc2)CC1`, the negative logarithm of the IC50 (pIC50) in series [5] is 4.58. Also, the inhibition at 1 min, 10 µM in series [6] is no less than 20%.
`O=C(CSc1nnc(-c2ccc(F)cc2)o1)N1CCN(Cc2ccc3c(c2)CCO3)CC1`: the pIC50 in series [5] is 4.51; in series [1], 4.84. For the same molecule, the inhibition at 1 min, 10 µM in series [6] was no less than 20%. In addition, in series [2], the inhibition at 2 h, 10 µM is no less than 20%.
As for `Cc1cc(C)c2c(n1)sc1c(N3CCN(Cc4ccccc4Cl)CC3)ncnc12`, the figures for the negative logarithm of the IC50 (pIC50) in series [5] and in series [1] were 5.55 and 5.06, respectively. In addition, the inhibition at 1 min, 10 µM in series [6] was no less than 20%. Moreover, in series [2], the inhibition at 2 h, 10 µM was no less than 20%.
On to `CCCc1cc(N2CCN(CCOc3cccc4ccccc34)CC2)n2nc3nc(C)cc(C)c3c2n1`, for which the figures for the negative-log IC50 (pIC50) in series [5] and in series [1] were 4.84 and 4.93, respectively. In addition, in series [6], the inhibition at 1 min, 10 µM was no less than 20%. The inhibition at 2 h, 10 µM in series [2] was no less than 20%.
With `Fc1ccccc1N1CCN(Cc2csc(-c3ccc4c(c3)OCO4)n2)CC1`, the figures for the pIC50 in series [5] and in series [1] were 4.81 and 4.95, respectively. For the same molecule, the inhibition at 1 min, 10 µM in series [6] is no less than 20%. Moreover, the inhibition at 2 h, 10 µM in series [2] is no less than 20%.
As for `O=C(c1cc(-c2cccnc2)nc2ccccc12)N1CCN(Cc2cccs2)CC1`, the pIC50 in series [4] is 4.41; in series [5] it was 4.56; in series [1], 4.80. In addition, the inhibition at 1 min, 10 µM in series [6] and in series [7] was no less than 20% throughout. For the same molecule, the inhibition at 2 h, 10 µM in series [2] is no less than 20%.
In the case of `O=C(c1ccc2c(c1)OCCO2)C1CCN(C(=O)c2ccc(-n3cccn3)cc2)CC1`, the pIC50 in series [1] is 4.98. Also, in series [2], the inhibition at 2 h, 10 µM was no less than 20%.
For the molecule `Cc1ccccc1-n1c(SCC(=O)N2CCN(Cc3ccccc3)CC2)nnc1-c1cccnc1`, in series [5], the negative-log IC50 (pIC50) was 4.81. In addition, the inhibition at 1 min, 10 µM in series [6] was no less than 20%.
For the molecule `C[C@@]1(C(=O)Nc2ccc(F)nc2)CCCN1c1nc(Nc2cc(C3CC3)n[nH]2)c2cccn2n1` [BMS-754807], the negative-log IC50 (pIC50) is 4.44 in series [4], 4.75 in series [5] and 4.99 in series [1]. Besides, the inhibition at 1 min, 10 µM in series [6] and in series [7] was no less than 20% each time. In series [2], the inhibition at 2 h, 10 µM was no less than 20%.
